From ChEMBL document CHEMBL1154317, “Discovery of a potent, metabolically stabilized resorcylic lactone as an anti-inflammatory lead” (Bioorg Med Chem Lett, 2009) come the findings set out here.

The test system of data set [1] is THP-1. In words: Antiinflammatory activity in human THP1 cells assessed as inhibition of LPS-induced TNFalpha production by PLAP reporter assay. It is filed as functional, cell-based. The gist of the method: (§1)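 Stably transfected PLAP reporter lines (TNFα-promoter/5'-UTR-PLAP in THP-1-33; β-actin-promoter-PLAP in B164), kept in RPMI1640 with 10% heat-inactivated endotoxin-free FBS and G418 1 mg/mL. Seeded at 1.0×10^4 cells/well, preincubated with compound 30 min, then stimulated with LPS 100 ng/ml (E. coli 0127:B08 or 011:B4). After 24-48 h, supernatant alkaline phosphatase activity read; IC50 reported.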
(In general: A reporter such as luciferase makes a cellular process visible.)

Data set [2] in a line: Antiinflammatory activity in human B164 cells assessed as inhibition of LPS-induced Actin production by PLAP reporter assay. Type of data set: functional, cell-based. Put shortly:
as §1

Data set [3] is described as follows: Metabolic stability in mouse plasma after 2 hrs. The following applies: read-out: Stability. Type of data set: ADME, cell-free. Put shortly: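 Compound at 50 μg/ml or 50 μM in freshly prepared heparinized mouse blood, incubated at 37 °C for 0, 30 and 120 min. Each sample extracted with MeOH containing 0.2% perchloric acid. Analyzed by reverse-phase HPLC, 30% acetonitrile in KH2PO4 buffer pH 3.5. Parent peak area at each time expressed as % of the 0 min area.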

The nature of data set [4]: Half life in BALB/c mouse at 3 mg/kg, iv. Type of data set: ADME, organism-based. On the set-up: route intravenous, dose 3 mg/kg. The settings on record: in vivo. Put shortly: (§2)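 Single intravenous dose given to BALB/c mice. Parent drug levels were measured in plasma over time after dosing. CL, VDss, t1/2 and AUC were derived from these plasma levels. AUC is reported normalised to dose, […].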

The nature of data set [5]: Clearance in BALB/c mouse at 3 mg/kg, iv. Type of data set: ADME, organism-based. Also on record: dose 3 mg/kg, route intravenous. The settings on record: in vivo. Put shortly: as §2
Data set [6] can be described thus: Volume of distribution at steady state in BALB/c mouse at 3 mg/kg, iv. Type of data set: ADME, organism-based. The following applies: in vivo, read-out: Vdss. On the set-up: dose 3 mg/kg, route intravenous. Put shortly:
as §2

Data set [7] relates to Mus musculus. In words: Normalised AUC in BALB/c mouse at 3 mg/kg, iv. Type of data set: ADME, organism-based. The following applies: in vivo. Also on record: dose 3 mg/kg, route intravenous. The gist of the method: as §2
In data set [8] the test system is U-937. Nature of the data set: Antiinflammatory activity in human U937 cells assessed as inhibition of LPS-induced Actin production by ELISA. Type of data set: functional, cell-based. (In an ELISA, binding on a coated surface is turned into a signal by an enzyme label.)
The test system of data set [9] is U-937. Nature of the data set: Antiinflammatory activity in human U937 cells assessed as inhibition of LPS-induced TNFalpha production by ELISA. Type of data set: functional, cell-based.
The species named for data set [10] is Mus musculus. Nature of the data set: Antiinflammatory activity in mouse assessed as inhibition of LPS-induced IL6 production. Type of data set: functional, organism-based. Put shortly:
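Mice given compound together with LPS by tail-vein injection in 10% cyclodextrin. Blood collected 3 h later and plasma IL-6 measured by ELISA. Mean with SEM, n = 6-8. Compared against the LPS-treated control group by Dunnett's post hoc test, P<0.05.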

As usually defined, the IC50 is the concentration needed to halve the response being measured. The half-life is the time in which the quantity being followed falls by half. Low readings indicate rapid decline, high ones slow decline. The term clearance denotes the rate of elimination divided by the concentration. A high value points to a high capacity for elimination.

Structures are written as SMILES. The source made the active and inactive calls. No cut-off for these calls is given here.

`COc1cc(O)c2c(c1)/C=C/C[C@H](O)[C@H](O)C(=O)C1CC1OC2=O` (stereo not given in full): the concentration for half-maximal inhibition (IC50) in [1] was more than 10000 nM; in data set [2] it was more than 10 µM.
Regarding `COc1cc(O)c2c(c1)/C=C/C[C@H](O)[C@H](O)/C=C(\F)[C@@H](C)[C@H](C)NC2=O`, the results for the IC50 in data set [1] and in data set [2] were 200 nM and more than 10 µM, respectively.
For `COc1cc(O)c2c(c1)/C=C/C[C@H](O)[C@H](O)C(=O)/C=C\C[C@@H](C)OC2=O`, in that order: 1050 nM and 7.07 µM.
Consider `COc1cc(O)c2c(c1)/C=C/C[C@H](O)[C@H](O)C(=O)/C=C\[C@H](OC)[C@H](C)OC2=O`, for which the remaining at 2 h in data set [3] was 25%. The IC50 stood at 239 nM in [1] and 7.6 µM in [2].
Regarding `COc1cc(O)c2c(c1)/C=C/C[C@H](O)[C@H](O)/C=C\[C@@H](C)CNC2=O`, the values for the IC50 in [1] and in data set [2] were 259 nM and more than 10 µM, respectively.
For `COc1cc(O)c2c(c1)/C=C/C[C@H](O)[C@H](O)C(=O)/C=C\[C@@H]1CCC[C@@H]1OC2=O`, the remaining at 2 h in data set [3] is 77%. Further, the IC50 amounted to 667 nM in data set [1] and 3 µM in data set [2].
On to `COc1cc(O)c2c(c1)/C=C/C[C@H](O)[C@H](O)C(=O)/C=C\CCOC2=O`, for which the IC50 in data set [1] came to 69 nM; in data set [2], 2.8 µM.
Consider `CC[C@H]1C/C=C\C(=O)[C@@H](O)[C@@H](O)C/C=C/c2cc(OC)cc(O)c2C(=O)O1`, for which the 50% inhibitory concentration (IC50) in data set [1] worked out at 59 nM; in data set [2] it was 2.44 µM.
Turning to `COc1cc(O)c2c(c1)/C=C/C[C@H](O)[C@H](O)C(=O)/C=C\C[C@H](C)OC2=O`, the remaining at 2 h in data set [3] worked out at 2%. Besides, the half-life in data set [4] is 3 min. The same compound had a clearance in [5] of 710 mL/min/kg. In data set [6], the Vd is 3.3 L/kg. Also, the half-inhibitory concentration (IC50) in [1] worked out at 11 nM; in data set [2] it was 2.37 µM. Besides, the AUC/dose in data set [7] was 23.8 ng·h/mL/(mg/kg).
In the case of `COc1ccc(CO[C@@H]2/C=C\C(=O)[C@@H](O)[C@@H](O)C/C=C/c3cc(OC)cc(O)c3C(=O)O[C@H]2C)cc1`, the IC50 is 888 nM in [1] and more than 10 µM in data set [2].
For `COc1cc(O)c2c(c1)/C=C/C[C@H](O)[C@H](O)/C=C\[C@H](C)[C@@H](C)OC2=O`, in that order: more than 10000 nM and more than 10 µM.
Turning to `COc1cc(O)c2c(c1)/C=C/C[C@H](O)[C@H](O)C(=O)/C=C\[C@H]1CCC[C@H]1OC2=O`, the remaining at 2 h in data set [3] came to 34%. Also, the values for the IC50 in [1] and in data set [2] were 4000 nM and more than 30 µM, respectively.
As to `CC[C@@H]1/C=C\[C@@H](O)[C@@H](O)C/C=C/c2cc(OC)cc(O)c2C(=O)O[C@H]1C`, the inhibition result in [8] and in data set [9] was “inactive” in each case.
Regarding `COc1cc(O)c2c(c1)/C=C/C[C@H](O)[C@H](O)/C=C\C(C)(C)COC2=O`, the IC50 was more than 10000 nM in data set [1] and more than 10 µM in data set [2].
In the case of `COc1cc(O)c2c(c1)/C=C/C[C@@H](O)[C@@H](O)C(=O)/C=C\C[C@@H](C)OC2=O`, the IC50 stood at 2620 nM in data set [1] and 4.98 µM in data set [2].
As for `COc1cc(O)c2c(c1)/C=C/C[C@H](O)[C@H](O)C(=O)/C=C\[C@@H](C)[C@H](C)OC2=O`, in data set [3], the remaining at 2 h was more than 80%. In data set [10], the inhibition entry was “Active”. In addition, the half-life in data set [4] is 206 min. This compound also had a clearance in data set [5] of 91.8 mL/min/kg. Moreover, the Vd in data set [6] worked out at 1.69 L/kg. The concentration for half-maximal inhibition (IC50) in data set [1] was 136 nM; in data set [2], more than 10 µM. In data set [7], the AUC/dose is 181 ng·h/mL/(mg/kg).
Regarding `COc1cc(O)c2c(c1)/C=C/C[C@H](O)[C@H](O)/C=C\[C@@H](CC(F)(F)F)[C@H](C)OC2=O`, the IC50 in data set [1] is 9000 nM; in data set [2], more than 10 µM.
For `COc1cc(O)c2c(c1)/C=C/C[C@H](O)[C@H](O)/C=C\[C@@H](C)COC2=O`, in that order: 203 nM and more than 10 µM.
For `COc1cc(O)c2c(c1)/C=C/C[C@H](O)[C@H](O)C(=O)/C=C\C[C@H](C(F)(F)F)OC2=O`, in that order: 31 nM and 1.33 µM.
`COc1cc(O)c2c(c1)/C=C/C[C@H](O)[C@H](O)C(=O)/C=C\C[C@H](c1ccccc1)OC2=O`: the IC50 in [1] worked out at 3690 nM; in data set [2], 4.41 µM.
As to `COc1cc(O)c2c(c1)/C=C/C[C@H](O)[C@H](O)/C=C\[C@@H](Cc1ccccc1)[C@H](C)OC2=O`, the 50% inhibitory concentration (IC50) in [1] was more than 10000 nM; in data set [2] it was more than 10 µM.
For `CC[C@@H]1C/C=C\C(=O)[C@@H](O)[C@@H](O)C/C=C/c2cc(OC)cc(O)c2C(=O)O1`, in that order: 5210 nM and 8.47 µM.
For `COc1cc(O)c2c(c1)/C=C/C[C@H](O)[C@H](O)/C=C\[C@H](C)[C@H](C)OC2=O`, in that order: 1140 nM and more than 10 µM.
